# Assay results: ChEMBL document CHEMBL4118224, “Design and Synthesis of a Novel Series of Orally Bioavailable, CNS-Penetrant, Isoform Selective Phosphoinositide 3-Kinase γ (PI3Kγ) Inhibitors with Potential for the Treatment of Multiple Sclerosis (MS)” (J Med Chem, 2018)
# Calls of active or inactive are those of the source. The rule behind the calls is not given here.
# What was measured:
# [1] = biological target: T1, Phosphatidylinositol 4,5-bisphosphate 3-kinase catalytic subunit gamma isoform (Homo sapiens, UniProt P48736); assay: Inhibition of PI3Kgamma (unknown origin) using PIP2 as substrate after 15 mins in presence of [33P-ATP] by liquid scintillation counting method
# [2] = organism: Homo sapiens; assay: Selectivity ratio of Ki for PI3Kalpha (unknown origin) to Ki for PI3Kgamma (unknown origin)
# [3] = organism: Homo sapiens; assay: Selectivity ratio of Ki for PI3Kbeta (unknown origin) to Ki for PI3Kgamma (unknown origin)
# [4] = organism: Homo sapiens; assay: Selectivity ratio of Ki for PI3Kdelta (unknown origin) to Ki for PI3Kgamma (unknown origin)
# [5] = test system: MDR1; assay: Efflux ratio of permeability from basolateral to apical over apical to basolateral side in MDCK cells harboring MDR1; assay type: ADME, cell-based, Canis lupus familiaris; conditions: dog
# Summary of the method: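 MDR1-MDCK monolayers; bidirectional transport. A-B permeability in x10-6 cm/s; efflux taken as the B-A/A-B ratio.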
# [6] = Clearance in iv dosed rat; assay type: ADME, organism-based; conditions: in vivo
# Summary of the method: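 Rat, dog and monkey PK after dosing; clearance in mL/min/Kg.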
# [7] = Intrinsic clearance in human hepatocytes assessed per million cells; assay type: ADME, cell-based, Hepatocyte; conditions: read-out: CLH
# Summary of the method: (§1)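 Intrinsic clearance in rat, dog, monkey and human hepatocytes; units µL/min/M cells.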
# [8] = Intrinsic clearance in rat hepatocytes assessed per million cells; assay type: ADME, cell-based, Hepatocyte; conditions: read-out: CLH; summary of the method: as §1
# [9] = Lipophilicity, log D of the compound at pH 7.4; assay type: physicochemical; conditions: buffer
# [10] = biological target: T1, Phosphatidylinositol 4,5-bisphosphate 3-kinase catalytic subunit gamma isoform; assay: Inhibition of PI3Kgamma in human THP1 cells assessed as inhibition of MCP1-induced Akt phosphorylation at […] residue preincubated for 1 hr followed by MCP1 stimulation for 3 mins by FACS analysis; assay type: cell-based
# Summary of the method: (§2)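 Akt phosphorylation was induced by MCP-1 in THP-1 cells or in splenocytes.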
# [11] = test system: Mus musculus; assay: Anti-inflammatory activity in MOG (35 to 55 residues)-induced EAE C57BL/6 mouse model assessed as inhibition of development of clinical symptoms at 1 mg/kg, po qd measured on day 8 post MOG (35 to 55 residues) immunization; assay type: functional, organism-based
# [12] = Half life in iv dosed rat; assay type: ADME, organism-based; conditions: in vivo
# [13] = biological target: Phosphatidylinositol-4,5-bisphosphate 3-kinase, catalytic subunit gamma (Rattus norvegicus, UniProt D3ZFJ0); assay: Inhibition of PI3Kgamma in rat spleenocytes assessed as inhibition of MCP1-induced Akt phosphorylation at […] residue preincubated for 1 hr followed by MCP1 stimulation for 3 mins by FACS analysis; assay type: cell-based; summary of the method: as §2
# [14] = test system: Mus musculus; assay: Anti-inflammatory activity in MOG (35 to 55 residues)-induced EAE C57BL/6 mouse model assessed as inhibition of development of clinical symptoms at 3 to 30 mg/kg, po bid […]; assay type: functional, organism-based
# Summary of the method: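 C57BL6 mice immunized with myelin oligodendrocyte glycoprotein in complete Freund's adjuvant containing Mycobacterium tuberculosis. Oral dosing BID at 3, 10 and 30 mg/Kg began at a clinical score of 0.5-1. Vehicle and positive-control groups were run alongside. Read-out: clinical EAE score plotted against time after onset.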
# T1 sequence (P48736 whole entry, canonical isoform): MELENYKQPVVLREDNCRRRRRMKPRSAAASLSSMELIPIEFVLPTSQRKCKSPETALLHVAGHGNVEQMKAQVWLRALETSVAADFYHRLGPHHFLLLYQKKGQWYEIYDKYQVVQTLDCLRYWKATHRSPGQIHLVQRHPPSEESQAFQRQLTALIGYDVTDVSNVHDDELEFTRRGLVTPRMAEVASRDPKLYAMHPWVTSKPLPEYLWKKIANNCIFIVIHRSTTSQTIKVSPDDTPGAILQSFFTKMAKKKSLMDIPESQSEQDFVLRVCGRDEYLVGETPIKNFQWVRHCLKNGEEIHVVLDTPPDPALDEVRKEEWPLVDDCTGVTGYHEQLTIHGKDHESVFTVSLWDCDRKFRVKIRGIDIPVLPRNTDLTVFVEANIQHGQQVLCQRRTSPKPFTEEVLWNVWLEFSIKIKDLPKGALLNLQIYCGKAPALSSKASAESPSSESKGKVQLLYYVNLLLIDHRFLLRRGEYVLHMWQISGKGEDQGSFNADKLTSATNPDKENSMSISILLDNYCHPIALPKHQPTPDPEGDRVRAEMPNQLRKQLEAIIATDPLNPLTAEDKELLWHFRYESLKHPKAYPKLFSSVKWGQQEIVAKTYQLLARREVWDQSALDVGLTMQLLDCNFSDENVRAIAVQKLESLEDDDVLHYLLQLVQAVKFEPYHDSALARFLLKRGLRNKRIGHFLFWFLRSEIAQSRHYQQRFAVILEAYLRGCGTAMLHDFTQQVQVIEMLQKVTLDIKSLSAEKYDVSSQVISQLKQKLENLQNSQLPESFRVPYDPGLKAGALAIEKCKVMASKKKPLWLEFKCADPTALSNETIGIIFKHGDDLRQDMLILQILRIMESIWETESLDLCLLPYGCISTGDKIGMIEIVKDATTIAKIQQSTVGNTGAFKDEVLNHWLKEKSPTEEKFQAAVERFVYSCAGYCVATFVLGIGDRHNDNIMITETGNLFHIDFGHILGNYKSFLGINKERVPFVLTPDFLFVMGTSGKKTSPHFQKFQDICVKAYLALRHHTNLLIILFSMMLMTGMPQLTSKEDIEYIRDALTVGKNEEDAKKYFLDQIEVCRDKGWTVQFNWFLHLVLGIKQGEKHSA
# Phosphatidylinositol-4,5-bisphosphate 3-kinase, catalytic subunit gamma, sequence (D3ZFJ0 whole entry, the tested form may be a part): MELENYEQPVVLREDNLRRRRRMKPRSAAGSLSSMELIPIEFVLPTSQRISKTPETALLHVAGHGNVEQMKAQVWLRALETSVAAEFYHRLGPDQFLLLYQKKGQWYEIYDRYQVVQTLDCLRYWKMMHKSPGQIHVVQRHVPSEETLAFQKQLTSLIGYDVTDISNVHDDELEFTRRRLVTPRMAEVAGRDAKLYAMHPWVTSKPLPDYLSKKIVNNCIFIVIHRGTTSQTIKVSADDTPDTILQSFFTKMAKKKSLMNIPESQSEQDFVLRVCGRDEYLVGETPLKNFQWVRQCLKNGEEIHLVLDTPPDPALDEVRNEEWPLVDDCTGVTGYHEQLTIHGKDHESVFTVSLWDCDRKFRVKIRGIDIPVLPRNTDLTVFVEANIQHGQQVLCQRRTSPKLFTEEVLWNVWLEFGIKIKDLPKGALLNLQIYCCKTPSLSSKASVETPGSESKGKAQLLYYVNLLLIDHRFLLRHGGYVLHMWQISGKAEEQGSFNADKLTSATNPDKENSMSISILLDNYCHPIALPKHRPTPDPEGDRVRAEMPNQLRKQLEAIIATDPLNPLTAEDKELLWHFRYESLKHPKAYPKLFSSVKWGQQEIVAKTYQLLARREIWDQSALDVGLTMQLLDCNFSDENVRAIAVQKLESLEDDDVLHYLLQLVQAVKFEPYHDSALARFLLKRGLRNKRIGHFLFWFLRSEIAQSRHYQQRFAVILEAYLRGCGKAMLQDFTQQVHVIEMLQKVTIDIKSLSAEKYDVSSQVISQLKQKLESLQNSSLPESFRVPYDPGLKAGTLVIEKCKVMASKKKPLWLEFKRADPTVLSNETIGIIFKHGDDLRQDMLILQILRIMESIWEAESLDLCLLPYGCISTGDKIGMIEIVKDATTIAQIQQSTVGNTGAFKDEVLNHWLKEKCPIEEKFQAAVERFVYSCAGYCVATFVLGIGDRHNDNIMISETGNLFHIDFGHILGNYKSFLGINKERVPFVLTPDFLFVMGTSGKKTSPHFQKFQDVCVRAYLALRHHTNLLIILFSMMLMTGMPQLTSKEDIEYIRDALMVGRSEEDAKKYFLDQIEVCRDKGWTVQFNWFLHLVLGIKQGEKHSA
Compound,Ki [1],Ratio Ki [2],Ratio Ki [3],Ratio Ki [4],also measured
COc1cc(-c2ccc3c(n2)CN(c2cnn(C)c2)C3=O)cnc1OC,60 nM,5,9,3,efflux ratio [5]: 2.5
COc1cc(-c2ccc3c(c2)CN(c2cccc(CC#N)c2)C3=O)cnc1OC,35 nM,40,11,16,clearance [6]: 160 mL/min/kg; hepatocyte CLint [7]: 30 µL/min/1e6 cells; hepatocyte CLint [8]: 88 µL/min/1e6 cells
COc1cc(-c2ccc3c(n2)CN(c2cnn(CCC#N)c2)C3=O)cnc1OC,20 nM,11,10,4,
COc1ccc(-c2ccc3c(c2)CN(c2cccc(CC#N)c2)C3=O)cc1OC,160 nM,> 25,> 25,7,clearance [6]: 116 mL/min/kg; hepatocyte CLint [7]: 26 µL/min/1e6 cells; logD [9]: 4.1; hepatocyte CLint [8]: 111 µL/min/1e6 cells
CCCCCCCCc1ccc(CCC(N)(CO)CO)cc1,,,,,Activity [11]: Active
COc1cc(-c2ccc3c(n2)CN(c2cnn(C(C)(C)C#N)c2)C3=O)cnc1OC,28 nM,15,25,10,
COc1cc(-c2ccc3c(n2)C(C)(C)N(c2cnn(CC(F)(F)F)c2)C3=O)cnc1OC,11 nM,33,12,10,clearance [6]: 6.3 mL/min/kg; IC50 [10]: 340 nM; half-life [12]: 6.6 h
COc1cc(-c2ccc3c(n2)[C@@H](C)N(c2cnn(CC(F)(F)F)c2)C3=O)cnc1OC,,,,,IC50 [13]: 210 nM; Activity [14]: Active

# Continued, in another order:
Ki [1],Ratio Ki [2],Ratio Ki [3],Ratio Ki [4],Compound,also measured
3 to 4 nM,,,,COc1cc(-c2ccc3c(n2)CN(c2cnn(CC#N)c2)C3=O)cnc1OC,
9 nM,11,25,12,C#CCn1cc(N2Cc3nc(-c4cnc(OC)c(OC)c4)ccc3C2=O)cn1,
6 nM,51,27,17,COc1cc(-c2ccc3c(c2)CN(c2cnn(CC#N)c2)C3=O)cnc1OC,clearance [6]: 56 mL/min/kg
8 nM,25,39,14,CCn1cc(N2Cc3nc(-c4cnc(OC)c(OC)c4)ccc3C2=O)cn1,
4 nM,,,,COc1cc(-c2ccc3c(n2)CN(c2cnn(CC(F)(F)F)c2)C3=O)cnc1OC,IC50 [10]: 280 nM
9 nM,22,12,5,COc1cc(-c2ccc3c(n2)CN(c2cnn(CC(F)F)c2)C3=O)cnc1OC,
11 nM,34,32,42,COc1cc(-c2ccc3c(n2)CN(c2cn[nH]c2)C3=O)cnc1OC,
